Screening results (PubChem BioAssay)
Beta apoptosis: beta cell apoptosis inhibition. AID 435005. INS-1E cytokine-induced death, ATP luminescence, 48 h; percent of positive-control rescue, neutral wells zero. 300,000 tested, 0.8% active. protection from apoptosis, % (no concentration beside the values);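 active = Every replicate reaches about 75%, or at least half do and their mean reaches it too, limit read from the data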;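 note: 0% = cytokine-treated negative control wells and 100% = positive control rescue; higher means more ATP so stronger rescue from cytokine killing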
Mdm2 MdmX PPI: human Mdm2/MdmX binding inhibition; inhibition, % at 8 µM; O15151+Q00987; AID 485346; 330,000 tested, 3% active; SaOS-2 split-luciferase Mdm2/MdmX complementation, luminescence;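 active = inhibition of at least 50% at 8 µM in the primary screen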
Target sequence (O15151 whole entry, looked up): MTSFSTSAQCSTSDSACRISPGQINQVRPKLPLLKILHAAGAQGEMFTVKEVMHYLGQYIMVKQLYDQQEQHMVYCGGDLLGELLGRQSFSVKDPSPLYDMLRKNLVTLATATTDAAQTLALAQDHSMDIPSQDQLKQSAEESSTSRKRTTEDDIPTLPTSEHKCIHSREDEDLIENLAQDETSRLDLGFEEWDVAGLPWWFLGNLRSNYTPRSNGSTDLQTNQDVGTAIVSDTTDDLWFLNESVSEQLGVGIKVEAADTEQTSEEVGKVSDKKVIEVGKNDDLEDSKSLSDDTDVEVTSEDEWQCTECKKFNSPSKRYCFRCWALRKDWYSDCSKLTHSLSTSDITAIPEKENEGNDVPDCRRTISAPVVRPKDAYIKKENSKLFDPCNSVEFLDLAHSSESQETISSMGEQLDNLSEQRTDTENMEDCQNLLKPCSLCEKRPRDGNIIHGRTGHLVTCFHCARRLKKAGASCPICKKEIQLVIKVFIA
Target sequence (Q00987 whole entry, looked up): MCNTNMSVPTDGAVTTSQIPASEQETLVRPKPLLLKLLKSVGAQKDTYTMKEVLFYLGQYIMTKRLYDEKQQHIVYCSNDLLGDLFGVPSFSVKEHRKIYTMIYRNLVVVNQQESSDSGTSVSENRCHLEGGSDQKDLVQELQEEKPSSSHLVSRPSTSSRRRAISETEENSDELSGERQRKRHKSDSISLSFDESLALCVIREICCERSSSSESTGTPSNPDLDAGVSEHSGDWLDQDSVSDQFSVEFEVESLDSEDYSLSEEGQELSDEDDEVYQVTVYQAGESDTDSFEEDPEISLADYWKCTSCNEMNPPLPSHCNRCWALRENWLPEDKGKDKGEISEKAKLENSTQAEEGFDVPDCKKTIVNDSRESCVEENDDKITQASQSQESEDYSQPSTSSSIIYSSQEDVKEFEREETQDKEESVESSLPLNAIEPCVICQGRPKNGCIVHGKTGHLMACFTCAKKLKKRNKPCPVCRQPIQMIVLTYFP
SKKanGAS inh: SKKanGAS growth inhibition; S. pyogenes SKKanGAS, kanamycin growth, BacTiter-Glo, 6 h; inhibition, % at 7.5 µM; 300,000 tested, 1.3% active; AID 1662;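 active = mean replicate score, as percent of positive control median, at least 50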;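 note: strain carries kanamycin resistance gene driven by streptokinase promoter and grows in 40 µg/ml kanamycin; loss of luminescence reflects streptokinase promoter inhibition or plain growth inhibition; 0% = median of DMSO wells and 100% = positive control at its reference dose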
T cruzi inh: T. cruzi replication inhibition; T. cruzi beta-gal in NIH3T3, luminescence, 90 h; inhibition, % (concentration not given with the values); 300,000 tested, 1.4% active; AID 1885;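 active = mean inhibition across valid replicates above about 55%, limit read from the data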;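 note: signal also drops with host cell toxicity which is not excluded here; 0% = plate median of DMSO wells and 100% = zero luminescence signal; higher percent means less beta-gal luminescence so fewer parasites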
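Test system: β-gal T. cruzi (Tulahuen C4) inside NIH/3T3 cells / Quantity: 5,000 cells/well / Measured by: luminescence from GalScreen with 0.05% NP40, read after 60 min / Medium: DMEM plus 2% FBS / Measure: parasite load inhibition, % / Reagent: Tulahuen C4 trypomastigotes, 5000/well / Schedule: co-culture of at least 90 h after 3 h attachment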
CSC inhib: cancer stem cell inhibition. 300,000 tested, 1.1% active. cancer stem cell-like cells viability, luminescence. AID 2717. inhibition, % at 7.5 µM; in the data active = inhibition above about 75%; tested in HMLE shEcad cells
L major viab: Leishmania major promastigote growth inhibition. Leishmania major promastigotes, resazurin fluorescence viability. inhibition, % at 10 µM. 200,000 tested, 9% active; in the data active = inhibition above about 50%;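 note: promastigotes grown with compound for 44 hours at 28 °C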
* = called active by the depositor. Rows were chosen to be rich in hits. Some 9.4% of all compounds tested hit in one or more screens of this group.

For O=C(Cn1c(NCCCO)nc2ccccc21)c1ccc(Cl)cc1 the results were Beta apoptosis 6.0, Mdm2 MdmX PPI 18.1, SKKanGAS inh -5.9, T cruzi inh 11.6 and CSC inhib 20.8.
For O=C(O)c1cccc(Nc2ncnc3ccccc23)c1 the results were Beta apoptosis -1.9, Mdm2 MdmX PPI -22.0, SKKanGAS inh -5.7, T cruzi inh -0.8, CSC inhib 0.5 and L major viab -6.0.
C#CCOc1ccccc1/C=N/NC(=O)c1ccccc1OCc1ccccc1 was read as Beta apoptosis 1.9, Mdm2 MdmX PPI 11.0, SKKanGAS inh 6.8, T cruzi inh 35.1 and CSC inhib -9.9.
COc1ccc(OC)c(CN2CCN(C(=O)CNC(=O)c3ccc(C(C)(C)C)cc3)CC2)c1 was read as Beta apoptosis 3.1, Mdm2 MdmX PPI 6.2 and CSC inhib 16.8.
`CN(C)CCOC(c1ccc(Cl)cc1)c1ccccn1` (stereo not given) gave Beta apoptosis 6.7, Mdm2 MdmX PPI 19.3, SKKanGAS inh 0.8, T cruzi inh -8.5, CSC inhib -0.4 and L major viab 23.0.
Screening S=c1[nH]nc(-c2cccc(Cl)c2)n1Cc1ccccc1 returned Beta apoptosis 3.8, Mdm2 MdmX PPI 2.8, SKKanGAS inh -5.4, T cruzi inh -19.1, CSC inhib -8.9 and L major viab -9.9.
`COc1ccc(-c2nn(-c3ccccc3)cc2/C=N/NC(=O)c2cccc(S(=O)(=O)Nc3ccccc3OC)c2)cc1` gave Beta apoptosis 10.4, Mdm2 MdmX PPI -9.0, SKKanGAS inh 12.8, T cruzi inh -1.8, CSC inhib 18.4 and L major viab 51.9*.
Screening CC(C)(C)CC(C)(C)NC(=S)NC1CCN(Cc2ccccc2)CC1 returned Beta apoptosis 9.5, Mdm2 MdmX PPI 47.0, SKKanGAS inh 0.0, T cruzi inh -9.8, CSC inhib -20.7 and L major viab 89.3*.
`CCCc1[nH]c2ccc(C#N)cc2c1CCC` gave Beta apoptosis -4.3, Mdm2 MdmX PPI 33.5, SKKanGAS inh 39.2, T cruzi inh 38.6 and CSC inhib 82.0*.
For Cc1cccnc1Nc1ncnc(N)c1[N+](=O)[O-] the results were Beta apoptosis 1.9, Mdm2 MdmX PPI -20.1, SKKanGAS inh 8.9, T cruzi inh -12.2, CSC inhib -13.3 and L major viab -0.1.
For O=C(NC(=S)N1CCN(c2c(Cl)cccc2[N+](=O)[O-])CC1)c1cccs1 the results were Beta apoptosis 7.3, Mdm2 MdmX PPI 28.0, SKKanGAS inh 76.0*, T cruzi inh 17.7, CSC inhib 58.3 and L major viab 3.6.
`CCOc1ccc(OCCCCNC(C)(C)C)cc1` gave Beta apoptosis -13.6, Mdm2 MdmX PPI 12.6, SKKanGAS inh 4.1, T cruzi inh -8.1, CSC inhib -2.7 and L major viab 98.1*.
`N#Cc1ccc(NC(=O)Cn2cnc(S(=O)(=O)N3CCCCC3)c2)cc1` gave Beta apoptosis -4.4, Mdm2 MdmX PPI -9.6, SKKanGAS inh 3.7, T cruzi inh -36.6 and CSC inhib -16.3.
Screening N#Cc1ccc(S(=O)(=O)N2CCN(Cc3cccs3)CC2)cc1 returned Beta apoptosis 4.0 and Mdm2 MdmX PPI 20.7.
Screening CCc1ccc(C2CC(c3cccc(Cl)c3)n3nc(N)nc3N2)cc1 (stereo not given) returned Beta apoptosis 105.4*, Mdm2 MdmX PPI 10.1, SKKanGAS inh 20.7, T cruzi inh 40.5, CSC inhib 3.8 and L major viab 54.3*.
COc1cc2nc(CN(C)Cc3ccc(Cl)cc3)[nH]c(=O)c2cc1OC was read as Beta apoptosis -8.8, Mdm2 MdmX PPI 21.6, SKKanGAS inh -6.8, T cruzi inh -2.8, CSC inhib -18.0 and L major viab 11.7.
For CCN(CC)c1ccc(NC(=S)Nc2ccc(F)cc2)cc1 the results were Mdm2 MdmX PPI 4.7, SKKanGAS inh 5.1, T cruzi inh 26.6 and L major viab 23.4.
Screening COC(=O)C(C#N)c1nc2ccccc2nc1N1CCCC1 (stereo not given) returned Beta apoptosis -5.3, Mdm2 MdmX PPI 6.2, SKKanGAS inh 2.3, T cruzi inh 10.2 and L major viab 2.4.
Screening COc1ccc(-c2nc(-c3cccs3)c(-c3cccs3)[nH]2)cc1O returned Beta apoptosis -0.4, Mdm2 MdmX PPI 23.6, SKKanGAS inh 60.8*, T cruzi inh 4.2, CSC inhib 69.9 and L major viab 14.4.
`CCOC(=O)C(Oc1ccc2c(-c3ccccc3)cc(=O)oc2c1)c1ccccc1` (stereo not given) gave Beta apoptosis -0.6, Mdm2 MdmX PPI 25.4, SKKanGAS inh -11.1, T cruzi inh 31.3, CSC inhib -0.9 and L major viab 78.4*.
`CCN(CC)Cc1ccccc1Sc1ccccc1` gave Beta apoptosis 0.8, SKKanGAS inh 2.4, T cruzi inh -8.0, CSC inhib 5.2 and L major viab 94.4*.
For COCCN(C(=O)CCC(=O)Nc1cc(C)on1)C(C(=O)NC1CCCC1)c1ccccc1C (stereo not given) the results were Beta apoptosis -18.9, Mdm2 MdmX PPI -20.4, SKKanGAS inh -3.0, T cruzi inh 2.1, CSC inhib -10.2 and L major viab -5.5.
`OCC1(Cc2ccccc2)CCN(C2CCN(c3ccc(F)c(F)c3)CC2)CC1` gave Beta apoptosis -1.9, Mdm2 MdmX PPI 27.9, SKKanGAS inh -6.5, T cruzi inh 43.7, CSC inhib 7.1 and L major viab 98.1*.
`N#Cc1cc(-c2ccccc2)nc(N2CCNCC2)n1` gave Beta apoptosis -7.3, Mdm2 MdmX PPI 20.5, SKKanGAS inh -0.9, T cruzi inh -0.4 and CSC inhib 27.4.
COC(=O)COc1ccc(S(=O)(=O)Nc2ccc3c(c2)OCCO3)cc1C was read as Beta apoptosis -5.7, Mdm2 MdmX PPI 25.7, SKKanGAS inh -4.6, T cruzi inh -0.1 and CSC inhib -15.0.
COc1ccc(-c2nn(CC(=O)Nc3ccc(Cl)c(Cl)c3)c(=O)c3ccccc23)cc1 was read as Beta apoptosis -9.1, Mdm2 MdmX PPI 18.7, SKKanGAS inh 10.2, T cruzi inh 2.4, CSC inhib -8.4 and L major viab -2.4.
`O=C(NCC(=O)N(c1cccnc1)C(C(=O)NC1CCCCC1)c1ccccc1F)c1ccco1` (stereo not given) gave Beta apoptosis -2.4, Mdm2 MdmX PPI 9.8, SKKanGAS inh -0.5, T cruzi inh 1.9 and CSC inhib -14.9.
Screening COc1cc(C2C3=C(CC(C)(C)CC3=O)OC(N)=C2[N+](=O)[O-])ccc1O (stereo not given) returned Beta apoptosis 0.0, Mdm2 MdmX PPI 14.0, SKKanGAS inh -0.4, T cruzi inh -11.0, CSC inhib 1.8 and L major viab -5.2.
